These results are taken from ChEMBL document CHEMBL1156668, “Synthesis and antimicrobial activity of novel sulfone-linked bis heterocycles” (2008).

Holding throughout (assay type): functional
The subject of experiment [1] is Escherichia coli. Briefly: Antibacterial activity against Escherichia coli at 200 ug after 24 hrs by agar disc-diffusion method. The following applies: read-out: IZ. The gist of the method:
(§1)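 Agar disc diffusion on nutrient agar with bacterial strains from NCIM, Pune. Sterile 6 mm filter-paper discs were wetted with compound in DMSO and placed on plates already inoculated with each organism. Plates were incubated at 37 °C, and the diameter of the growth-inhibition zone was measured after 24 h.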
Background: In agar diffusion tests the substance spreads into inoculated agar from a disc or well.

In experiment [2] the test system is Curvularia lunata. Briefly: Antifungal activity against Curvularia lunata at 100 ug after 48 hrs by agar disc-diffusion method. The following applies: read-out: IZ. In outline: (§2)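 Fungal strains from NCIM, Pune, were tested by disc diffusion on nutrient agar. Sterile 6 mm paper discs moistened with the compound solution in DMSO were placed on plates pre-inoculated with each fungus. Plates were incubated at 37 °C, and the inhibition-zone diameter was read after 48 h.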

Experiment [3] has as its system Curvularia lunata. The experiment in a line: Antifungal activity against Curvularia lunata at 200 ug after 48 hrs by agar disc-diffusion method. The following applies: read-out: IZ. In outline:
as §2

In experiment [4] the test system is Klebsiella pneumoniae. The experiment in a line: Antibacterial activity against Klebsiella pneumoniae at 200 ug after 24 hrs by agar disc-diffusion method. The following applies: read-out: IZ. The gist of the method:
as §1

The subject of experiment [5] is Bacillus subtilis. The experiment in a line: Antibacterial activity against Bacillus subtilis at 100 ug after 24 hrs by agar disc-diffusion method. The following applies: read-out: IZ. In outline: as §1
The test system of experiment [6] is Staphylococcus aureus. Briefly: Antibacterial activity against Staphylococcus aureus at 200 ug after 24 hrs by agar disc-diffusion method. The following applies: read-out: IZ. In outline:
as §1

Experiment [7] deals with Bacillus subtilis. Briefly: Antibacterial activity against Bacillus subtilis after 24 hrs by microdilution susceptibility method. The gist of the method:
(§3)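 Microdilution susceptibility test on bacterial strains from NCIM, Pune. Microorganism suspensions were inoculated into wells containing the compound and incubated at 36 °C for 24 h. MIC was taken as the lowest concentration showing no turbidity, meaning complete inhibition of visible growth.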
(Broth dilution looks for growth in wells or tubes with falling amounts of substance.)

Experiment [8] has as its system Escherichia coli. The experiment in a line: Antibacterial activity against Escherichia coli at 100 ug after 24 hrs by agar disc-diffusion method. The following applies: read-out: IZ. The gist of the method: as §1
The subject of experiment [9] is Staphylococcus aureus. Briefly: Antibacterial activity against Staphylococcus aureus at 100 ug after 24 hrs by agar disc-diffusion method. The following applies: read-out: IZ. The gist of the method: as §1
For experiment [10], the system named is Curvularia lunata. The experiment in a line: Antifungal activity against Curvularia lunata after 48 hrs by microdilution susceptibility method. In outline:
(§4)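 Broth microdilution with fungi from NCIM, Pune. Fungal suspensions were added to wells containing the compound and incubated at 36 °C for 48 h. MIC was recorded as the lowest concentration with no turbidity, that is, no visible growth.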

For experiment [11], the system named is Klebsiella pneumoniae. The experiment in a line: Antibacterial activity against Klebsiella pneumoniae at 100 ug after 24 hrs by agar disc-diffusion method. The following applies: read-out: IZ. The gist of the method:
as §1

For experiment [12], the system named is Aspergillus niger. Briefly: Antifungal activity against Aspergillus niger after 48 hrs by microdilution susceptibility method. The gist of the method:
as §4

Experiment [13] concerns Fusarium solani. Briefly: Antifungal activity against Fusarium solani after 48 hrs by microdilution susceptibility method. The gist of the method:
as §4

For experiment [14], the system named is Fusarium solani. Briefly: Antifungal activity against Fusarium solani at 200 ug after 48 hrs by agar disc-diffusion method. The following applies: read-out: IZ. In outline: as §2
Experiment [15] has as its system Fusarium solani. The experiment in a line: Antifungal activity against Fusarium solani at 100 ug after 48 hrs by agar disc-diffusion method. The following applies: read-out: IZ. The gist of the method: as §2
For experiment [16], the system named is Klebsiella pneumoniae. The experiment in a line: Antibacterial activity against Klebsiella pneumoniae after 24 hrs by microdilution susceptibility method. In outline:
as §3

Experiment [17] deals with Bacillus subtilis. The experiment in a line: Antibacterial activity against Bacillus subtilis at 200 ug after 24 hrs by agar disc-diffusion method. The following applies: read-out: IZ. The gist of the method: as §1
Experiment [18] relates to Escherichia coli. Briefly: Antibacterial activity against Escherichia coli after 24 hrs by microdilution susceptibility method. The gist of the method:
as §3

Experiment [19] has as its system Aspergillus niger. Briefly: Antifungal activity against Aspergillus niger at 100 ug after 48 hrs by agar disc-diffusion method. The following applies: read-out: IZ. The gist of the method: as §2
Experiment [20] has as its system Aspergillus niger. Briefly: Antifungal activity against Aspergillus niger at 200 ug after 48 hrs by agar disc-diffusion method. The following applies: read-out: IZ. In outline: as §2
For experiment [21], the system named is Staphylococcus aureus. The experiment in a line: Antibacterial activity against Staphylococcus aureus after 24 hrs by microdilution susceptibility method. In outline: as §3

Converted amounts (≈) assume the structure as drawn.

One may read the MIC as the smallest concentration in the dilution series that meets the test's criterion for growth inhibition. Consider `O=S(=O)(Cc1nnc(S)s1)C1=NNC[C@@H]1c1ccc(Cl)cc1`, for which the zone of inhibition at 200 µg/disc with Escherichia coli [1] is 27 mm; in the experiment on Curvularia lunata [3] it was 26 mm; in the experiment with Klebsiella pneumoniae [4], 26 mm; with Staphylococcus aureus [6] it was 29 mm; in the experiment on Fusarium solani [14], 31 mm; in the experiment on Bacillus subtilis [17], 31 mm. The zone of inhibition at 200 µg/disc in the experiment on Aspergillus niger [20] worked out at 29 mm. Further, the zone of inhibition at 100 µg/disc in the experiment with Curvularia lunata [2] worked out at 23 mm; with Bacillus subtilis [5], 28 mm; with Escherichia coli [8], 22 mm; in the experiment with Staphylococcus aureus [9], 25 mm; in the experiment with Klebsiella pneumoniae [11] it was 24 mm; in the experiment with Fusarium solani [15], 28 mm. For the same compound, in the experiment on Aspergillus niger [19], the zone of inhibition at 100 µg/disc was 26 mm. Further, the MIC with Bacillus subtilis [7] came out at 200 µg/mL (≈ 533 µM); in the experiment with Curvularia lunata [10], 100 µg/mL (≈ 267 µM); against Aspergillus niger [12] it was 200 µg/mL (≈ 533 µM); against Fusarium solani [13], 100 µg/mL (≈ 267 µM); with Klebsiella pneumoniae [16], 200 µg/mL (≈ 533 µM); in the experiment on Escherichia coli [18], 200 µg/mL (≈ 533 µM). The minimal inhibitory concentration (MIC) in the experiment on Staphylococcus aureus [21] came to 100 µg/mL (≈ 267 µM).

As for `Nn1c(S)nnc1CS(=O)(=O)C1=NNC[C@@H]1c1ccccc1`, the zone of inhibition at 200 µg/disc is 25 mm with Escherichia coli [1]; 41 mm in the experiment on Curvularia lunata [3]; 24 mm in the experiment with Klebsiella pneumoniae [4]; 30 mm with Staphylococcus aureus [6]; 44 mm in the experiment with Fusarium solani [14]; 33 mm in the experiment on Bacillus subtilis [17]. Besides, the zone of inhibition at 200 µg/disc in the experiment on Aspergillus niger [20] worked out at 39 mm. Moreover, the zone of inhibition at 100 µg/disc in the experiment on Curvularia lunata [2] was found to be 37 mm; in the experiment with Bacillus subtilis [5] it was 31 mm; with Escherichia coli [8], 22 mm; in the experiment with Staphylococcus aureus [9], 28 mm; in the experiment on Klebsiella pneumoniae [11], 21 mm; with Fusarium solani [15], 39 mm. The zone of inhibition at 100 µg/disc in the experiment on Aspergillus niger [19] came to 36 mm. Besides, the MIC with Bacillus subtilis [7] was 25 µg/mL (≈ 73.9 µM); with Curvularia lunata [10], 100 µg/mL (≈ 295 µM); with Aspergillus niger [12], 100 µg/mL (≈ 295 µM); against Fusarium solani [13], 100 µg/mL (≈ 295 µM); with Klebsiella pneumoniae [16] it was 100 µg/mL (≈ 295 µM); in the experiment on Escherichia coli [18], 50 µg/mL (≈ 148 µM). In the experiment on Staphylococcus aureus [21], this compound yielded an MIC of 25 µg/mL (≈ 73.9 µM).
